Laboratory results published in ChEMBL document CHEMBL1156110, “Novel N-hydroxybenzamide-based HDAC inhibitors with branched CAP group” (Bioorg Med Chem Lett, 2009).
Activity calls are given as the source filed them. The calls are words filed in the database; no cut-off is given here.

Columns and labels:
HepG2 = experiment: Antiproliferative activity against human HepG2 cells after 48 hrs by MTT assay; type: functional; conditions: HepG2, 48 h
HCT-116 = experiment: Antiproliferative activity against human HCT116 cells after 48 hrs by MTT assay; type: functional; conditions: HCT-116, 48 h
[1] = Inhibition of HDAC
A549 = experiment: Antiproliferative activity against human A549 cells after 48 hrs by MTT assay; type: functional; conditions: A549, 48 h
PC-3 = experiment: Antiproliferative activity against human PC3 cells after 48 hrs by MTT assay; type: functional; conditions: PC-3, 48 h
[2] = target: T1, Protein deacetylase HDAC6 (Homo sapiens) (UniProt Q9UBN7); experiment: Inhibition of HDAC6 in human U937 cells assessed as alpha-tubulin acetylation at 5 uM after 24 hrs by Western blot; type: cell-based; conditions: U-937
T1 sequence (whole entry): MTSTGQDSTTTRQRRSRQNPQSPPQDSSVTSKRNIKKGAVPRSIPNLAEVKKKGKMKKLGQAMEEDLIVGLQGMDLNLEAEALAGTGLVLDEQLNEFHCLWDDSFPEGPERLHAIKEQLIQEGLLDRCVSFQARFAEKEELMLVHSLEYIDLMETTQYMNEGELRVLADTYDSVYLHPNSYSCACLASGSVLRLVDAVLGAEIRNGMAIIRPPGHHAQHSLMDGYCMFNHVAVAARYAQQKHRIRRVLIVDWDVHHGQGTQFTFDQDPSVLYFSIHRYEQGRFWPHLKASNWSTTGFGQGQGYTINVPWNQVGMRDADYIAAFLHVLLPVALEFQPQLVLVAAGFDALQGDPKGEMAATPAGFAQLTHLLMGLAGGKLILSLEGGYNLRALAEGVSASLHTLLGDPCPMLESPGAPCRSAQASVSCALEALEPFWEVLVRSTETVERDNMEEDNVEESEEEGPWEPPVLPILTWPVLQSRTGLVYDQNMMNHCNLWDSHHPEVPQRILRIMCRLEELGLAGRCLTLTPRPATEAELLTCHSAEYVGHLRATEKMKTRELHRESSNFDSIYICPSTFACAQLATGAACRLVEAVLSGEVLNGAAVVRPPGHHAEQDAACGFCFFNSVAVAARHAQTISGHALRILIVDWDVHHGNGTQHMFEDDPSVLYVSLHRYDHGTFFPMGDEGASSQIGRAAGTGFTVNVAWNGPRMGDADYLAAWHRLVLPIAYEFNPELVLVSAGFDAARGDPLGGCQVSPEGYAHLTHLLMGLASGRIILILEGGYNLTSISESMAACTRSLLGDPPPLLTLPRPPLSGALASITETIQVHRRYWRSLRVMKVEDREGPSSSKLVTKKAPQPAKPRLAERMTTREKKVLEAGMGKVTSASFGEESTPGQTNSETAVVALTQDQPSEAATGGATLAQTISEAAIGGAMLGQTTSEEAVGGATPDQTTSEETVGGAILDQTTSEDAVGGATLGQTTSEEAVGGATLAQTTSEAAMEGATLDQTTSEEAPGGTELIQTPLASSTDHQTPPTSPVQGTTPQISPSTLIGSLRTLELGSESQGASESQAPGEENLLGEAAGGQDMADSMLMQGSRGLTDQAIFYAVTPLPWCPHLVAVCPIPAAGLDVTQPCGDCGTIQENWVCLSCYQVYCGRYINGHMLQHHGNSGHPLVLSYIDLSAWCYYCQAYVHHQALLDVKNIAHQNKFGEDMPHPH
How it was run: (§1)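 Human leukemia U937 cells exposed to 5 µM for 24 h. Acetyl-histone H3 was read by Western blot as a class I HDAC marker, and acetyl-α-tubulin as an HDAC6 marker.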

U-937 [3] = experiment: Induction of p21WAF1/CIP1 expression in human U937 cells at 5 uM after 24 hrs by Western blot; type: functional, cell-based
[4] = target: Histone deacetylase (Homo sapiens) (UniProt Q13547+O15379+Q9UBN7+Q92769+Q9UQL6+Q8WUI4+Q9BY41+Q96DB2+P56524+Q9UKV0+Q969S8); experiment: Inhibition of HDAC in human U937 cells assessed as histone H3 acetylation at 5 uM after 24 hrs by Western blot; type: cell-based; conditions: U-937; how it was run: as §1
U-937 [5] = experiment: Cell cycle arrest in human U937 cells assessed as accumulation at G1 phase at 5 uM after 30 hrs by FACS; type: functional, cell-based
U-937 [6] = experiment: Induction of granulocytic differentiation in human U937 cells assessed as CD11c positive PI negative cells at 5 uM after 30 hrs by FACS; type: functional, cell-based
How it was run: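 U937 human leukemia cells treated 30 h at 5 µM; differentiation scored by FACS as the percentage of CD11c-positive, PI-negative cells; values are the mean of four independent replicates.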

U-937 [7] = experiment: Induction of apoptosis in human U937 cells at 5 uM after 30 hrs by propidium iodide and annexin V staining; type: functional, cell-based
U-937 [8] = experiment: Cell cycle arrest in human U937 cells assessed as accumulation at S phase at 5 uM after 30 hrs by FACS; type: functional, cell-based
Histone deacetylase 1 = Histone deacetylase 1 (Homo sapiens, UniProt Q13547); experiment: Inhibition of human recombinant HDAC1 expressed in baculovirus
Histone deacetylase 4 = Histone deacetylase 4 (Homo sapiens, UniProt P56524); experiment: Inhibition of human recombinant his tagged HDAC4 expressed in baculovirus
Histone deacetylase 4, sequence (P56524 whole entry): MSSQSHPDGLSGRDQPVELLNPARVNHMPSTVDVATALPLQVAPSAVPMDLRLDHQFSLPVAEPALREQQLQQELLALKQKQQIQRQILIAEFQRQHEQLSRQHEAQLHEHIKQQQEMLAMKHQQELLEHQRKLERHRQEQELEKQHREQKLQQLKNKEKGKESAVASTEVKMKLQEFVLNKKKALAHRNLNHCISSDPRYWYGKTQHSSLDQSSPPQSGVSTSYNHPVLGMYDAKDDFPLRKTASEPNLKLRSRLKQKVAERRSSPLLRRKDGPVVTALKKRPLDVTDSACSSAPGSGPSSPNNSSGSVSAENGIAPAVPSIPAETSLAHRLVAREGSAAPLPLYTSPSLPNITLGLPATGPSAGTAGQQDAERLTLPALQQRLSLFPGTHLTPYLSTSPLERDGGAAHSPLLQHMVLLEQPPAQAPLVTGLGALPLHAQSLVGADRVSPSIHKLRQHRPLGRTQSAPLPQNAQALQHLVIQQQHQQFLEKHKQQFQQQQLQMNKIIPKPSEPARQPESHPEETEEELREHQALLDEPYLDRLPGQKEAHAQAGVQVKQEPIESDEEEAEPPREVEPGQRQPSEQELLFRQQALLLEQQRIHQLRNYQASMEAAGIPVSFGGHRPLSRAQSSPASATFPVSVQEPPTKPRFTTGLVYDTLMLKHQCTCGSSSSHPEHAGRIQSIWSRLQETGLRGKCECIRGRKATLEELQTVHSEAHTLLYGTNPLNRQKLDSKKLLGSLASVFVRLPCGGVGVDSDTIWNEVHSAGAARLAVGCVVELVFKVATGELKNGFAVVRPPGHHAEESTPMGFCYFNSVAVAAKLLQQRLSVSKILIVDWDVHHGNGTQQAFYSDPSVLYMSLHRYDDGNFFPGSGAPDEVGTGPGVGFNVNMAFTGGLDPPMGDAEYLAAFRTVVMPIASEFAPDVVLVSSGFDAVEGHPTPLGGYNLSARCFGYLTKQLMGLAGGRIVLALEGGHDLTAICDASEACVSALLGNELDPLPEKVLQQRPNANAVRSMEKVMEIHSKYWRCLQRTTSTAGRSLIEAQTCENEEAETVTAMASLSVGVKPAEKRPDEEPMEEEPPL

Histone deacetylase 1, sequence (Q13547 whole entry): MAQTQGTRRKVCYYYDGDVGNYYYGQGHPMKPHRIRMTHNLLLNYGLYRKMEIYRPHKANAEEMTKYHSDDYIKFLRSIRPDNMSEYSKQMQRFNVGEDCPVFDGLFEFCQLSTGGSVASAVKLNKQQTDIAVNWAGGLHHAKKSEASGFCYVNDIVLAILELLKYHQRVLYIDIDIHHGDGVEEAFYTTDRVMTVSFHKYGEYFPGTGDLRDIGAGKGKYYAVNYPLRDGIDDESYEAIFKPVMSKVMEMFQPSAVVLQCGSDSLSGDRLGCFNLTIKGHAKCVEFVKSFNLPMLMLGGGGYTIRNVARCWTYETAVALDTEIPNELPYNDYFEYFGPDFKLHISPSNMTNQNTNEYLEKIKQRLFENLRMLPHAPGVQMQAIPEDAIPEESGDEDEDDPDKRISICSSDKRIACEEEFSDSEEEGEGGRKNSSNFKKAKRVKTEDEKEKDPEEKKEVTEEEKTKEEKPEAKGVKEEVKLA

| Compound | GI50 (HepG2) [µM] | GI50 (HCT-116) [µM] | IC50 [1] [µM] | GI50 (A549) [µM] | GI50 (PC-3) [µM] | inhibition [2] | inhibition [4] | IC50 (Histone deacetylase 1) [µM] | IC50 (Histone deacetylase 4) [µM] | Activity (U-937 [3]) | Activity (U-937 [5]) | Activity (U-937 [6]) | Activity (U-937 [7]) | Activity (U-937 [8]) |
| --- | --- | --- | --- | --- | --- | --- | --- | --- | --- | --- | --- | --- | --- | --- |
| Cc1ccc(-c2cnc(N(CCCOc3ccccc3)Cc3ccc(C(=O)NO)cc3)s2)cc1 | 23.4 | 4.14 | 0.195 | 2.53 | 17.5 | Active | Active |  |  | Active | Active |  |  |  |
| Cc1ccc(-c2cnc(N(Cc3ccc(C(=O)NO)cc3)CC(C)C)s2)cc1 | 7.42 | 5.9 | 0.494 | 20.4 | 9.34 |  |  |  |  |  |  |  |  |  |
| Cc1ccc(OCCCCN(Cc2ccc(C(=O)NO)cc2)c2ncc(-c3ccc(C)cc3)s2)cc1 | 11 | 0.58 | 1.67 | 8.63 | 1.22 |  |  |  |  |  |  | Active | Active | Active |
| Cc1ccc(OCCCN(Cc2ccc(C(=O)NO)cc2)c2ncc(-c3ccc(C)cc3)s2)cc1 | 12.2 | 12.6 | 1.07 | 32.5 | 9.33 | Active | Active |  |  | Active | Active |  |  |  |
| Cc1ccc(-c2cnc(N(CCCCOc3ccccc3)Cc3ccc(C(=O)NO)cc3)s2)cc1 | 16.6 | 0.68 | 0.057 | 14.2 | 10.3 | Active | Active |  |  |  | Active |  |  |  |
| Cc1ccc(OCCN(Cc2ccc(C(=O)NO)cc2)c2ncc(-c3ccc(C)cc3)s2)cc1 | 11.5 | 17.3 | 0.101 | 11.2 | 5.57 | Active | Active | 1.05 | > 50 | Active | Active | Active | Active |  |
| CCCN(Cc1ccc(C(=O)NO)cc1)c1ncc(-c2ccc(C)cc2)s1 | 2.55 | 5.8 | 0.052 | 3.31 | 9.16 |  |  |  |  |  |  |  |  |  |
| CCCCCN(Cc1ccc(C(=O)NO)cc1)c1ncc(-c2ccc(C)cc2)s1 | 7.02 | 23.3 | 4.33 | 9.14 | 5.06 |  |  |  |  |  |  |  |  |  |

The remaining molecules from weak to strong by GI50 (HepG2), led by results:

| GI50 (HepG2) [µM] | GI50 (HCT-116) [µM] | IC50 [1] [µM] | GI50 (A549) [µM] | GI50 (PC-3) [µM] | inhibition [2] | inhibition [4] | IC50 (Histone deacetylase 1) [µM] | IC50 (Histone deacetylase 4) [µM] | Compound | Activity (U-937 [3]) | Activity (U-937 [5]) | Activity (U-937 [6]) | Activity (U-937 [7]) | Activity (U-937 [8]) |
| --- | --- | --- | --- | --- | --- | --- | --- | --- | --- | --- | --- | --- | --- | --- |
| 63.5 | 2.69 | 0.053 | > 200 | 8.17 |  |  |  |  | O=C(CCCCCCC(=O)Nc1ccccc1)NO [VORINOSTAT] |  |  |  |  |  |
| 34 | 48.8 | 3.11 | 4.41 | 10.3 |  |  |  |  | Cc1ccc(-c2cnc(N(Cc3ccccc3)Cc3ccc(C(=O)NO)cc3)s2)cc1 |  |  |  |  |  |
| 12 | 8.81 | 0.041 | 14 | 7.86 | inactive | Active | 2.3 | > 50 | Cc1ccc(-c2cnc(N(CCOc3ccccc3)Cc3ccc(C(=O)NO)cc3)s2)cc1 | Active | Active | Active | Active |  |
| 8.76 | 6.5 | 1.59 | 4.63 | 13.3 |  |  |  |  | CCCCCCCCN(Cc1ccc(C(=O)NO)cc1)c1ncc(-c2ccc(C)cc2)s1 |  |  |  |  |  |
| 7.42 | 4.85 | 2.79 | 3.71 | 5.27 |  |  |  |  | CCCCCCN(Cc1ccc(C(=O)NO)cc1)c1ncc(-c2ccc(C)cc2)s1 |  |  |  |  |  |
| 4.3 | 8.78 | 1.35 | 4.78 | 6.41 |  |  |  |  | CCCCN(Cc1ccc(C(=O)NO)cc1)c1ncc(-c2ccc(C)cc2)s1 |  |  |  |  |  |
| 2.18 | 7.8 | 0.168 | 3.83 | 1.15 |  |  |  |  | Cc1ccc(-c2cnc(N(Cc3ccc(C(=O)NO)cc3)C(C)C)s2)cc1 |  |  |  |  |  |
| 1.12 | 6.87 | 0.054 | 2.7 | 10.3 |  |  |  |  | CCN(Cc1ccc(C(=O)NO)cc1)c1ncc(-c2ccc(C)cc2)s1 |  |  |  |  |  |
